Experimental data from ChEMBL document CHEMBL1212813, “alpha-Amino-3-hydroxy-5-methyl-4-isoxazolepropionic acid (AMPA) antagonists: from bench to bedside” (J Med Chem, 2010).
Values after ≈ are worked out from the molar mass of the structure shown. One block for each compound: values may come before it.

Legend:
[1] = Displacement of [3H]AMPA from AMPA receptor in rat cortical membrane in presence of cyclothiazide; assay type: cell membranes
[2] = system: Mus musculus; assay: Anticonvulsant activity in ip dosed mouse assessed as inhibition of MES-induced tonic seizures; assay type: functional
[3] = Displacement of [3H]kainate from kainate receptor in rat cortical membrane; assay type: cell membranes
[4] = Displacement of [3H]AMPA from AMPA receptor in rat cortical membrane; assay type: cell membranes
[5] = Solubility of the compound at pH 7.4; assay type: physicochemical; settings: buffer
[6] = system: Rattus norvegicus; assay: Anticonvulsant activity in po dosed rat assessed as inhibition of MES-induced tonic seizures; assay type: functional
[7] = molecular target: Glutamate NMDA receptor; assay: Inhibition of NMDA receptor glycine site from rat cortical membrane
[8] = molecular target: Glutamate NMDA receptor; assay: Inhibition of NMDA receptor glutamate site from rat cortical membrane
[9] = molecular target: Glutamate NMDA receptor; assay: Displacement of [3H](E)-3-(2-carboxy-2-phenylvinyl)-4,6-dichloro-1H-indole-2-carboxylic acid from NMDA receptor glutamate site from rat cortical membrane
[10] = system: Mus musculus; assay: Anticonvulsant activity in po dosed mouse assessed as inhibition of MES-induced tonic seizures; assay type: functional
Procedure, shortened: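 Mice were dosed orally 2 h before maximal electroshock. The read-out was protection from tonic convulsions, and an ED50 was derived.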

Ki [4]: 2000 nM
Compound: O=[N+]([O-])c1ccc2nc(O)c(O)nc2c1

Ki [4]: 1600 nM
Compound: Oc1nc2ccc(-n3ccnc3)cc2nc1O

Ki [4]: 820 nM
Compound: Oc1nc2cc(-n3ccnc3)c(-n3ccnc3)cc2nc1O

IC50 [4]: 2400 nM
Compound: O=P(O)(O)CNCc1cc(Br)cc2nc(O)c(O)nc12

solubility [5]: 6600 µg/mL (≈ 20 mM)
IC50 [3]: 4200 nM
IC50 [7]: 1160 nM
IC50 [4]: 290 nM
IC50 [8]: 490 nM
Compound: O=c1[nH]c2cc([N+](=O)[O-])cc(CNCP(=O)(O)O)c2[nH]c1=O
ED50 [6]: 5 mg/kg

IC50 [9]: 32 nM
IC50 [4]: 170 nM
Compound: C[C@H](NCc1cc([N+](=O)[O-])cc2nc(O)c(O)nc12)P(=O)(O)O

IC50 [3]: 1500 nM
IC50 [7]: 14000 nM
IC50 [4]: 300 nM
Compound: N#Cc1cc2c(cc1[N+](=O)[O-])=NC(=O)C(=O)N=2

Continued, compound first:

Compound: CN(C)S(=O)(=O)c1cc2c(N=O)c(O)[nH]c2c2c1CCCC2
IC50 [1]: 150 nM
ED50 [2]: 30 mg/kg
IC50 [3]: 81000 nM

Compound: CS(=O)(=O)Nn1c(=O)[nH]c2cc(Cl)ccc2c1=O
ED50 [2]: 40 mg/kg

Compound: Oc1nc2ccccc2nc1O
Ki [4]: > 100000 nM

Compound: N#Cc1ccc2nc(O)c(O)nc2c1
Ki [4]: 5000 nM

Compound: CCC1(C)CC(=O)NC(=O)C1 [BEMEGRIDE]
ED50 [10]: 23.9 mg/kg

Compound: CN1CCc2cc3c(cc2[C@H]1[C@@H]1OC(=O)c2c1ccc1c2OCO1)OCO3 [BICUCULLINE]
ED50 [10]: 14.6 mg/kg
